Only some compounds are listed: those with a hit (about 2.3% of all), similar ones and a draw of the others.
TAAR1 antag: human TAAR1 antagonists, primary screen, Fluo-8 calcium fluorescence, CHO RD-HGA16 cells; Trace amine-associated receptor 1 (Homo sapiens), Q96RJ0; antagonist; inhibition, % at 3 µM; 360,000 tested, 1.5% active; AID 624466, 2012;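 active = inhibition above a per-plate cutoff, the mean inhibition of test compounds on that plate plus 3 SD, cut at about 49% in these data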;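 note: 0% = DMSO plus EC80 beta-PEA response and 100% = DMSO alone without agonist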
Target sequence (Q96RJ0 whole entry, looked up): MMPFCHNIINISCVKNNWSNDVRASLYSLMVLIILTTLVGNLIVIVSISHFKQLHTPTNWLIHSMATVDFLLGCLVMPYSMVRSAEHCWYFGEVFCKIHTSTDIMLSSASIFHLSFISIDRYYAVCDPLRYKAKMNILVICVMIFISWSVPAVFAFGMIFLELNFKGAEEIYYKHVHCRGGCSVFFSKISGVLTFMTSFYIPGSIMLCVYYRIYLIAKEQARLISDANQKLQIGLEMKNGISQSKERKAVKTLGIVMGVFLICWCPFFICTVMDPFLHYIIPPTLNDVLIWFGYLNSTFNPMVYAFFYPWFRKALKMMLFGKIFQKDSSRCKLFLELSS
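Test system – hTAAR1-expressing CHO RD-HGA16 cells, Gα16-coupled · Also added – β-PEA at EC80 concentration, post-compound challenge · Compound – 3 µM, single point · Incubation – dye loading 75 min at 37 °C, then 30 min room temperature · Measured by – Fluo-8 intracellular calcium dye fluorescence, real-time kinetic reads · Benchmarks – vehicle and agonist controls · Replicates – singlicate, one well per test compound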
OXTR ag: human OXTR agonists, primary screen, fluorescence, CHO-OTR cells, Fluo-8 calcium; Oxytocin receptor (Homo sapiens), P30559; Fluo-8 calcium fluorescence; normalized: DMSO 0%, oxytocin 100%; activation, % at 3 µM; 320,000 tested, 0.32% active; AID 2435, 2010;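 active = activation above the mean of all tested compounds plus 3 SD, cutoff set per screening run, cut at about 20% in these data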;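 note: peak over basal fluorescence ratio from a 100 s FLIPR kinetic read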
Target sequence (P30559 whole entry, looked up): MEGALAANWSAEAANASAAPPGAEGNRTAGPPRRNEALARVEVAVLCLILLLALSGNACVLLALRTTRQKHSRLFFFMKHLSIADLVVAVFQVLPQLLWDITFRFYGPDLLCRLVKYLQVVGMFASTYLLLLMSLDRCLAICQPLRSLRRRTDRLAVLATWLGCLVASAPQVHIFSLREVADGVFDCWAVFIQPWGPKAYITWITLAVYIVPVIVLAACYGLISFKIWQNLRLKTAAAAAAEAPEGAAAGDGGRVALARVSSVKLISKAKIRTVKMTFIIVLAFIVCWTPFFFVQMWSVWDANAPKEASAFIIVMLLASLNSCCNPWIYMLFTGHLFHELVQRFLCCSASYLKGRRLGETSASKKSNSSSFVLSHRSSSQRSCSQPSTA
OXTR potentiate: human OXTR potentiators, primary screen, fluorescence, CHO-OTR cells, Fluo-8 calcium | activation, % at 3 µM | Fluo-8 calcium fluorescence, potentiator mode; 0% = oxytocin EC15, 100% = EC100 | Oxytocin receptor (Homo sapiens), P30559 | AID 2445, 2010 | 320,000 tested, 0.061% active;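 active = activation above that plate's cutoff, the mean activation of tested compounds plus 3 SD, cut at about 6.6% in these data, passing the limit was not always enough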;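 note: 100% uses oxytocin at 75 nM as the full agonist control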
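Assay system: CHO-OTR cells, human receptor / Also added: oxytocin at about EC15, sub-maximal agonist stimulus / Dosing: single dose, 3.0 µM nominal final compound concentration / Incubation: 6 min pre-incubation, 100 s read / Technique: Fluo-8 calcium dye fluorescence / Read-out: % activation vs EC15 and EC100 oxytocin / Benchmarks: EC15 oxytocin low, 75 nM oxytocin high / Replicates: singlicate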
TAAR1 agonist: human TAAR1 agonists, primary screen, Fluo-8 calcium fluorescence, CHO RD-HGA16 cells; 360,000 tested, 0.99% active; Trace amine-associated receptor 1 (Homo sapiens), Q96RJ0; AID 624467, 2012; vehicle wells 0%, saturating PEA agonist 100%; activation, % at 3 µM;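 active = activation above the mean activation of all test compounds in the run plus 3 SD, cut at about 38% in these data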
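Test system: RD-HGA16 (CHO) cells co-expressing Gα16 and hTAAR1 / Benchmarks: DMSO vehicle as 0%, PEA at EC100 as 100% / Repeats: no replicates (n 1) / Measure: % activation from peak over basal fluorescence ratio, DMSO-to-PEA scaled / Timing: 17-24 h plating, Fluo-8 75 min 37 °C, 30 min RT / Technique: kinetic Fluo-8 calcium fluorescence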
V1R ag counter: agonists of human V1a receptor, primary screen, counter-screen for OXTR agonist project, fluorescence, CHO-V1R cells. Vasopressin V1a receptor (Homo sapiens), P37288. Fluo-8 calcium fluorescence, agonist mode; 0% DMSO, 100% 3 nM vasopressin. activation, % at 3 µM. 320,000 tested, 0.25% active;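 active = activation above the mean activation of all tested compounds plus 3 SD, per screening run, cut at about 20% in these data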;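 note: signal is peak over basal fluorescence ratio across a 100 second FLIPR read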
The depositor's hits bear a star; / = no result given.

SMILES	TAAR1 antag	OXTR ag	OXTR potentiate	TAAR1 agonist	V1R ag counter
O=C(NCc1nnc(SCC(=O)N2CCCC2)o1)c1cccc(C(F)(F)F)c1	0.2	0.2	-1.0	-0.2	0.9
CCN1/C(=C/C=C/c2oc3ccc4ccccc4c3[n+]2CC)Oc2ccc3ccccc3c21	/	39.4*	-5.5	/	45.2*
CCOc1ccc(-c2[nH]ncc2Oc2ccccc2OCC)c(O)c1	49.4*	3.9	-16.5	17.3	4.2
CCOC(=O)c1cc(-c2ccccc2)nn1CC1CC(c2ccc(OC)cc2)=NO1 (stereo not drawn)	34.6	1.4	-9.1	0.6	1.1
C=C1[C@H](C)CN(S(=O)C(C)(C)C)[C@H]1CCO (stereo partly drawn)	12.8	/	/	1.7	/
CN(C)c1ccc(NC(=O)Nc2ccc3snnc3c2)cc1	57.9*	10.2	-31.7	22.0	9.0
Cc1[nH]c2ccccc2c1C(C[N+](=O)[O-])c1ccco1 (stereo not drawn)	-3.6	-0.8	-7.8	-1.6	-0.9
C[C@H](CO)N1C[C@H](C)[C@@H](CN(C)C(=O)Nc2cccc(C(F)(F)F)c2)OCc2cn(nn2)CCCC1=O	17.3	/	/	4.2	/
O=C(CCCC(=O)NN=Cc1ccc(Cl)cc1Cl)NN=Cc1ccc(Cl)cc1Cl	-13.7	/	/	4.1	/
COc1ccc(CC(N)c2csc(NC(=O)c3ccccc3)n2)cc1 (stereo not drawn)	12.9	/	/	15.4	/
S=c1sc2c(Cl)ncnc2n1-c1ccccc1	53.7*	/	/	-0.2	/
CCN1C(=O)/C(=C\C=C\c2ccccc2[N+](=O)[O-])SC1=S	1.8	/	/	4.6	/
O=C(CN1CCOCC1)Nc1nc(-c2ccc3c(c2)CCN3S(=O)(=O)c2ccccc2)cs1	53.4*	3.9	-19.9	20.3	4.3
CCCN1CCN(CCCNC(=O)CN2C(=O)c3cccnc3Oc3ccc(C)cc32)CC1	-15.4	0.1	-5.3	3.2	1.1
COc1cc(OC)nc(Nc2nc(C(N)Cc3ccc(C(F)(F)F)cc3)cs2)n1 (stereo not drawn)	34.2	/	/	52.7*	/
Cc1nn(-c2ccc(F)cc2)c2nc(N)c(C#N)c(-c3ccc(O)c(O)c3)c12	50.8*	/	/	5.7	/
COc1cccc(COC(=O)C2CCN(S(=O)(=O)c3ccc(C)cc3)CC2)c1OC	-21.9	-0.2	-13.6	0.5	1.7
CCCCNc1c(-c2ccc(-c3ccc(OC)cc3)c(OC)c2)nc2ccccn12	72.5*	-2.0	-9.1	7.1	-0.2
COC(=O)[C@]1(C)CCC[C@@]2(C)C3CC[C@]4(OC(C)=O)C[C@@]3(CCC21)CC4=O (stereo partly drawn)	51.1*	-1.3	-8.1	14.3	-1.5
O=C(NCCS(=O)(=O)NCc1ccccc1Cl)c1ccccc1	-11.3	-1.2	-1.0	0.2	0.1
COC(=O)C1=C(C)N(Cc2ccccc2C(F)(F)F)C(=NCc2ccc3c(c2)OCO3)NC1c1cccc(Cl)c1 (stereo not drawn)	7.8	/	/	17.3	/
COC(=O)[C@@]1(Sc2ccc(C)cc2)CC(=O)N(C(=O)C2CC2)[C@@H]1c1ccccc1	8.8	/	/	-0.5	/
COc1ccc(CNC(=O)c2sc(=O)n(Cc3ccc(-c4ccccc4)cc3)c2C)cc1OC	65.0*	/	/	4.6	/
CN(CC(=O)Nc1cccc(F)c1)CC(=O)Nc1cccc2ccccc12	58.8*	4.0	-7.9	45.8*	1.8
Cc1nc(C)c(-c2ccc(SCC(=O)Nc3cccc(Cl)c3)nn2)s1	51.9*	11.4	-16.3	7.7	12.6
SMILES	TAAR1 antag	OXTR ag	OXTR potentiate	TAAR1 agonist	V1R ag counter
COc1ccc(C(=O)N2CCOC2CNC(=O)C(=O)NCc2ccc(Cl)cc2)cc1 (stereo not drawn)	8.0	-2.0	-9.0	1.1	0.0
COc1cc(C2(c3ccc(O)c(OC)c3)C(=O)Nc3c(C)cc(Br)cc32)ccc1O	51.2*	5.6	-14.7	31.0	4.1
CC(C)(C)C(=O)Nc1ccccc1C(=O)Nc1cc(Cl)ccc1Cl	26.5	-0.1	-3.1	54.0*	-0.7
COC(=O)c1ccc2nc(-c3ccc(C)cc3)c(CC(C)(C)C)n2c1	-19.9	/	/	-1.7	/
CCOC(=O)Cc1csc(NC(=O)CSc2ncnc3c2cnn3-c2ccccc2Cl)n1	62.1*	/	/	22.8	/
CCOC(=O)C1CCCN(CC(=O)c2ccc(F)cc2)C1 (stereo not drawn)	54.0*	-0.2	-7.6	57.5*	-0.7
COc1ccc(CCC(=O)NNC(=O)Nc2ccccc2Cl)cc1	-16.6	/	/	4.4	/
N#CC1(c2ccccc2)CCC(NCCc2ccccc2)CC1 (stereo not drawn)	8.6	2.2	-18.6	40.7*	5.3
COC(=O)N1C[C@H](OCc2cn(-c3ccc(OC)cc3)nn2)[C@H]2C[C@@H]1c1ccccc1O2	-7.9	/	/	-1.5	/
Nc1ccc2c(c1)Cc1cc([N+](=O)[O-])ccc1-2	31.5	22.1*	-13.2	24.4	31.2*
COc1ccc2c(c1OC)C(=O)N1C2SC(C)(C)[C@H]1C(=O)NC1CC1 (stereo partly drawn)	-31.3	1.0	-6.6	0.4	0.0
O=C(c1nc2ccc(Cl)cn2c1CN1CCCC1)N1CCc2ccccc2C1	-17.8	1.1	-2.5	47.2*	1.6
Cc1ccccc1-c1nnn(Cc2cccc(S(=O)(=O)N3CCOCC3)c2)n1	59.8*	12.9	-11.6	9.8	12.3
S=C1NC[C@H](Cc2ccccc2)N1CC1CCN(CCCC2CCCCC2)CC1	5.0	/	/	1.8	/
O=C(Nc1ccc(Cl)c(Cl)c1)N(CCCN1CCOCC1)Cc1cccs1	39.8	4.4	-6.3	45.6*	4.1
O=C(Nc1cccc(Oc2ccccc2)c1)C1Cc2c(-c3cccc(F)c3)ccnc2O1 (stereo not drawn)	-16.2	/	/	2.5	/
Cc1cc(N/N=C/c2ccncc2)c([N+](=O)[O-])cc1[N+](=O)[O-]	-8.2	0.6	-0.5	0.1	-1.6
COc1ccc(OC(C)C(=O)Nc2ccc([N+](=O)[O-])cc2)cc1 (stereo not drawn)	13.8	3.4	-14.9	16.5	5.7
CCOc1ccccc1N1CCN(C/C=C/c2ccc(N(C)C)cc2)CC1	-9.2	-1.0	2.2	37.5*	-0.1
CCCc1ccc(C(=O)/C=C/N(C)C)cc1	-13.6	-1.0	-8.5	-2.3	-0.7
CCOc1ccc(/C=C2\CCCc3c2nc2ccccc2c3C(=O)O)cc1OC	/	100.2*	-17.3	/	134.8*
Cc1ccc(-c2ccc(CN3C(CC(C)C)C(=O)N(Cc4cn(CCC5OCCO5)nn4)CCS3(=O)=O)cc2)cc1 (stereo not drawn)	54.8*	/	/	7.8	/
